Measured values from paper PMC7893792 (ACS Omega, 2021).
One block for each molecule: values may come before it.

Experiments:
hOAT1 [1] = target: T1, hOAT1 (Homo sapiens, UniProt Q4U2R8); assay: 6-CF uptake by hOAT1-expressing HEK293 cells; format: cell-based
T1 sequence (Q4U2R8 1-563): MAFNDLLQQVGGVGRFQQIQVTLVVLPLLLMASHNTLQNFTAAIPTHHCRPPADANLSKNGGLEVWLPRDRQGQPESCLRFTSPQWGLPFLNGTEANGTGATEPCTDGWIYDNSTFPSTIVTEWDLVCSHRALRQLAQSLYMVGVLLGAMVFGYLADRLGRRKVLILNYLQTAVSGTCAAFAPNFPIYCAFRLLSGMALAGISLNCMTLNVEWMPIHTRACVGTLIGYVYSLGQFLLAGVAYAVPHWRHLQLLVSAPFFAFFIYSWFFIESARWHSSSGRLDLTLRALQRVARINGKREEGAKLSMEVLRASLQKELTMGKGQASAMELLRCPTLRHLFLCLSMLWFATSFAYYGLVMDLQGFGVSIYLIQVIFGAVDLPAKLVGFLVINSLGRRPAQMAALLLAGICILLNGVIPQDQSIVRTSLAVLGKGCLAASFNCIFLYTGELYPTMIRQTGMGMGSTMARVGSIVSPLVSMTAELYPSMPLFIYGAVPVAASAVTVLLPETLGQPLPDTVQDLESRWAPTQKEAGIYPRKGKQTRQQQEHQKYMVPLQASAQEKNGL

hOAT3 [2] = target: T2, hOAT3 (Homo sapiens, UniProt Q8TCC7); assay: 6-CF uptake by hOAT3-expressing HEK293 cells; format: cell-based; settings: for inhibition at 100 µM: HEK293, pH 7.4, read-out: Inhibition of hOAT3-mediated 6-CF uptake
T2 sequence (Q8TCC7 1-542): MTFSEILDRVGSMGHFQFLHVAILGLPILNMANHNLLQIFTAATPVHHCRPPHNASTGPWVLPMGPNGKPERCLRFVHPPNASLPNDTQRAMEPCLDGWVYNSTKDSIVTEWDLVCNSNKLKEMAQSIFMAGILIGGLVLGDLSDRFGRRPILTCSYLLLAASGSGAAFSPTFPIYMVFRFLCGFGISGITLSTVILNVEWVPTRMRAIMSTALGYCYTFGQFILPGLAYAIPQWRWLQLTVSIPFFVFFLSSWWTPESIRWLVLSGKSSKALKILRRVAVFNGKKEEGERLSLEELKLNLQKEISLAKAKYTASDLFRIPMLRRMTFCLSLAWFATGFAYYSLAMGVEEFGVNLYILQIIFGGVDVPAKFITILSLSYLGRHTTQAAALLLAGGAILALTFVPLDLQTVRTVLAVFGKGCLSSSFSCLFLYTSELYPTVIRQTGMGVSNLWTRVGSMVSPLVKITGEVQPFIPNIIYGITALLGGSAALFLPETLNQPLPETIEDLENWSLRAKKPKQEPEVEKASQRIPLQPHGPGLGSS
Procedure, shortened: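 After 10 min preincubation at 37 °C in Waymouth buffer pH 7.4, cells took up 1 μM 6-CF with test compound for 2 min, then ice-cold PBS wash, 1% SDS lysis, fluorescence. Vector uptake subtracted. Inhibition type: 6-CF 1–100 μM ± 0.1 mM test compound, Eadie–Hofstee plot; mean ± SE, n = 3–4.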

rOat1 = target: T3, rOat1 (Rattus norvegicus, UniProt O35956); assay: 6-CF uptake by rOat1-expressing HEK293 cells; format: cell-based
T3 sequence (O35956 1-551): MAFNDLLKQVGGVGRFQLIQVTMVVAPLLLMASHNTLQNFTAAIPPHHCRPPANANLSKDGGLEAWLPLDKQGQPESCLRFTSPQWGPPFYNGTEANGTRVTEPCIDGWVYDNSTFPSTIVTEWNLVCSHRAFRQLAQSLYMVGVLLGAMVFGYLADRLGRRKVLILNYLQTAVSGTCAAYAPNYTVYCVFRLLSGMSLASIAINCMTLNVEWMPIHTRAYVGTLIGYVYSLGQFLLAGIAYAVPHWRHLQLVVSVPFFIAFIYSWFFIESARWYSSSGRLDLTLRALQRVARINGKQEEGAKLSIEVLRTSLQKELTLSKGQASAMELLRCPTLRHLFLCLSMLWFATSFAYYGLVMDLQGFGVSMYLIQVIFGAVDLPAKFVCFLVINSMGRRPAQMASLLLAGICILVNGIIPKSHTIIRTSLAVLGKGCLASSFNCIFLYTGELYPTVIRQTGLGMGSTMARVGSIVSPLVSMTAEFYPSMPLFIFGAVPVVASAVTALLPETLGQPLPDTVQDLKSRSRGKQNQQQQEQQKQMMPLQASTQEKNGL

rOat3 = target: T4, rOat3 (Rattus norvegicus, UniProt Q9R1U7); assay: 6-CF uptake by rOat3-expressing HEK293 cells; format: cell-based; settings: for inhibition at 100 µM: HEK293, pH 7.4, read-out: Inhibition of rOat3-mediated 6-CF uptake
T4 sequence (Q9R1U7 1-536): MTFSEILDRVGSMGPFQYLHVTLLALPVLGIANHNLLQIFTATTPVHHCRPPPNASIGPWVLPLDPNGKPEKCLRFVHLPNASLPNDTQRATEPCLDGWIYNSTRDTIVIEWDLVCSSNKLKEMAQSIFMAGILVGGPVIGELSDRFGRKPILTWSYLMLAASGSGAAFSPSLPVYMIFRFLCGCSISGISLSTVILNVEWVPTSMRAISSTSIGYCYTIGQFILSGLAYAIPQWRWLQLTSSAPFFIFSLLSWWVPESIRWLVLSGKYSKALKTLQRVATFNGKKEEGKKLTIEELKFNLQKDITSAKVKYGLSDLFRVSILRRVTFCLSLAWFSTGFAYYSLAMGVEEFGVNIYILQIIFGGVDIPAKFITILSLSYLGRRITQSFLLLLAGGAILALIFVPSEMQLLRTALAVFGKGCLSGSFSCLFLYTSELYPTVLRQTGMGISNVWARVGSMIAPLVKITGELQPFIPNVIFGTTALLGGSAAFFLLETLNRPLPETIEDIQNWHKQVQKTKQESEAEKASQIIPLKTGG

renal Oats = assay: Plasma concentration and urinary excretion of 6-CF in rats; format: in vivo; settings: rat; for Decrease of the renal clearance (CLr) of 6-CF: vs control, probenecid 100 mg/kg, EGCG 60 mg/kg, 2% D-malate
Procedure, shortened: (§1)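 Male Wistar/ST rats (7 weeks) were anesthetized with ethyl carbamate/α-chloralose, with femoral artery, vein and bladder catheters. 5% mannitol iv bolus 2.5 mL/kg, then 0.03 mL/min infusion. After 20 min, 6-CF 1 mg/kg iv bolus ± test compound 60 mg/kg, saline vehicle. Plasma sampled 1–60 min, urine 0–60 min; fluorescence read-out. AUC0–60 by trapezoidal rule; CLr = 60-min urinary amount/AUC0–60; mean ± SD, 6–8 rats.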

Renal parameters = format: in vivo; settings: rat; for BUN / Ccr: iv probenecid 100 mg/kg, EGCG 60 mg/kg or 2% D-malate; for Change in blood urea nitrogen (BUN) / Change in creatinine clearance (Ccr): vs control, Dunnett's test
Procedure, shortened: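 Anesthetized, catheterized male Wistar/ST rats on iv 5% mannitol (2.5 mL/kg bolus, 0.03 mL/min infusion; ± 2% D-malate) received 6-CF 1 mg/kg iv alone or with reference inhibitor 100 mg/kg or test compound 60 mg/kg. BUN measured with a colorimetric urea kit; plasma and urine creatinine by kit. Ccr = urinary creatinine excretion rate ÷ plasma creatinine. One-way ANOVA, Dunnett's test vs control.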

hOAT1 [3] = target: T1, hOAT1; settings: cited from earlier work
mouse Oat3 = settings: cited from earlier work
[4] = Plasma concentration and urinary excretion of 6-CF in rats; format: in vivo; settings: male, Wistar/ST, rat, iv, 1 mg/kg
Procedure, shortened: as §1

hOAT1 [5] = target: T1, hOAT1; settings: cited from earlier work; remark: listed apart in the source
hOAT3 [6] = target: T2, hOAT3; settings: cited from earlier work
[7] = substrate: O=C(O)c1ccc(C(=O)O)c(-c2c3ccc(=O)cc-3oc3cc(O)ccc23)c1; assay: 6-CF uptake by rOat1-expressing HEK293 cells; format: cell-based, rat; settings: other: HEK293-rOat1, 2 min, 37 °C, pH 7.4, 1-100 μM 6-CF
[8] = EGCG 60 mg/kg iv with 6-CF 1 mg/kg
[9] = compound 100 μM, 6-CF 1 μM, 2 min, 37 °C, pH 7.4

Type of inhibition (hOAT1 [1]; hOAT1, Eadie-Hofstee plot): mixed-type inhibition | Type of inhibition (hOAT3 [2]; hOAT3, Eadie-Hofstee plot): competitive inhibition | Type of inhibition (rOat1; rOat1, Eadie-Hofstee plot): competitive inhibition | Type of inhibition (rOat3; rOat3, Eadie-Hofstee plot): competitive inhibition | BUN (Renal parameters): 11.9 ± 1.3 mg/dL | Ccr (Renal parameters): 2.58 ± 0.82 mL/min/kg | Change in blood urea nitrogen (BUN) (Renal parameters): no significant change | Change in creatinine clearance (Ccr) (Renal parameters): no significant change
Molecule: O=C(O[C@@H]1Cc2c(O)cc(O)cc2O[C@@H]1c1cc(O)c(O)c(O)c1)c1cc(O)c(O)c(O)c1 [EGCG, (−)-epigallocatechin-3-gallate]
Increase of 6-CF AUC0–60 (renal Oats; [8]): ~2.2 fold | Increase of the plasma concentration of 6-CF at 60 min (renal Oats; [8]): ~8 fold | Decrease of the renal clearance (CLr) of 6-CF (renal Oats): ~2.6 fold

Molecule: O=C(O)C[C@@H](O)C(=O)O [D-malate]
Decrease of the renal clearance (CLr) of 6-CF (renal Oats): ~4 fold | BUN (Renal parameters): 11.4 ± 1.1 mg/dL | Ccr (Renal parameters): 2.92 ± 0.66 mL/min/kg | Change in blood urea nitrogen (BUN) (Renal parameters): no significant change | Change in creatinine clearance (Ccr) (Renal parameters): no significant change

Molecule: Oc1cc(O)c2c(c1)O[C@H](c1ccc(O)c(O)c1)[C@H](O)C2 [epicatechin]
Interaction with hOAT1 (hOAT1 [3]): did not interact | Inhibition of mouse Oat3 (mouse Oat3): inhibit

inhibition at 100 µM (hOAT3 [2]): > 80% | inhibition at 100 µM (rOat3): > 80%
Molecule: CCCCC[C@H](O)/C=C/[C@H]1[C@H](O)CC(=O)[C@@H]1C/C=C\CCCC(=O)O [prostaglandin E2]

inhibition at 100 µM (hOAT3 [2]): > 80% | inhibition at 100 µM (rOat3): > 80% | BUN (Renal parameters): 12.6 ± 0.7 mg/dL | Ccr (Renal parameters): 2.51 ± 0.78 mL/min/kg | Change in blood urea nitrogen (BUN) (Renal parameters): no significant change | Change in creatinine clearance (Ccr) (Renal parameters): no significant change
Molecule: CCCN(CCC)S(=O)(=O)c1ccc(C(=O)O)cc1 [probenecid]
Decrease of the renal clearance (CLr) of 6-CF (renal Oats): ~6 fold

Inhibition of hOAT1-mediated 6-CF uptake (hOAT1 [1]; [9]): no effects | Inhibition of hOAT3-mediated 6-CF uptake (hOAT3 [2]; [9]): no effects | Inhibition of rOat1-mediated 6-CF uptake (rOat1; [9]): no effects | Inhibition of rOat3-mediated 6-CF uptake (rOat3; [9]): no effects
Molecule: CC[N+](CC)(CC)CC [TEA, tetraethylammonium]

Molecule: O=C(O[C@@H]1Cc2c(O)cc(O)cc2O[C@@H]1c1ccc(O)c(O)c1)c1cc(O)c(O)c(O)c1 [epicatechin gallate]
Inhibition of mouse Oat3 (mouse Oat3): inhibit

Inhibitory effect, OAT1 compared with OAT3 (human) (hOAT1 [1]; 100 μM, hOAT1 vs hOAT3 plot): higher for OAT1 than those for OAT3 | Inhibitory effect, OAT1 compared with OAT3 (rat) (rOat1; 100 μM, rOat1 vs rOat3 plot): higher for OAT1 than those for OAT3
Molecule: Nc1ncnc2c1ncn2CCOCP(=O)(O)O [adefovir]

Vmax of 6-CF uptake (rOat1; HEK293-rOat1, 2 min, 37 °C, pH 7.4): 131 ± 3 pmol/mg/2 min | Vmax of 6-CF uptake (rOat3; HEK293-rOat3, 2 min, 37 °C, pH 7.4): 35.3 ± 1.3 pmol/mg/2 min | CL renal ([4]; plasma and urine): 18.3 ± 6.8 mL/min/kg | AUC(0-t) ([4]; plasma): 573 ng·h/mL
Molecule: O=C(O)c1ccc(C(=O)O)c(-c2c3ccc(=O)cc-3oc3cc(O)ccc23)c1 [6-CF, 6-carboxyfluorescein]
Vmax of 6-CF transport (hOAT1 [5]): 125.1 ± 1.6 pmol/mg/2 min | Km (hOAT1 [5]; read-out: Km of 6-CF transport): 6.94 ± 0.33 µM | Vmax of 6-CF transport (hOAT3 [6]): 70.0 ± 3.2 pmol/mg/2 min | Km (hOAT3 [6]; read-out: Km of 6-CF transport): 38.4 ± 4.2 µM

Molecule: O.Oc1cc(O)c2c(c1)O[C@H](c1ccc(O)c(O)c1)[C@@H](O)C2 [catechin]
Interaction with hOAT1 (hOAT1 [3]): did not interact

B1: rOat1 (Rattus norvegicus) (protein)
chain: T3 sequence (O35956 1-551)
Km [7]: 6.68 ± 0.62 µM
